Measured values reported in ChEMBL document CHEMBL1177836, “New quinoxaline 1, 4-di-N-oxides: anticancer and hypoxia-selective therapeutic agents” (Eur J Med Chem, 2010).
In brackets after ≈: the same amount, converted by molar mass.

Tests used:
[1] = Cytotoxicity against mouse EAC cells in hypoxic condition assessed as cell viability at 10 ug/ml after 2 hrs by trypan blue exclusion assay; type: functional; details: Ehrlich, read-out: Activity
Summary of the method: (§1)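 EAC cells aspirated from ascitic fluid of pre-inoculated female Swiss albino mice, suspended at 2.5×10⁶ cells/ml. Compounds freshly diluted in DMSO, 0.1 ml added per tube. Parallel aerobic and anaerobic tube sets; anaerobic tubes gassed with N₂ throughout. Incubation 2 h, then centrifugation. Trypan blue exclusion with haemocytometer counts; % viability = unstained cells/total cells × 100. DMSO-only negative control.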

[2] = Cytotoxicity against mouse EAC cells in aerobic condition assessed as cell viability at 10 ug/ml after 2 hrs by trypan blue exclusion assay; type: functional; details: Ehrlich, read-out: Activity; summary of the method: as §1
[3] = Cytotoxicity against mouse EAC cells in aerobic condition assessed as cell viability at 50 ug/ml after 2 hrs by trypan blue exclusion assay; type: functional; details: Ehrlich, read-out: Activity; summary of the method: as §1
[4] = Cytotoxicity against mouse EAC cells in aerobic condition by trypan blue exclusion assay; type: functional, cell-based; details: Ehrlich; summary of the method: as §1
[5] = Cytotoxicity against mouse EAC cells in hypoxic condition assessed as cell viability at 100 ug/ml after 2 hrs by trypan blue exclusion assay; type: functional; details: Ehrlich, read-out: Activity; summary of the method: as §1
[6] = Cytotoxicity against mouse EAC cells in aerobic condition assessed as cell viability at 100 ug/ml after 2 hrs by trypan blue exclusion assay; type: functional; details: Ehrlich, read-out: Activity; summary of the method: as §1
[7] = tested on: Ehrlich; assay: Cytotoxicity against mouse EAC cells in hypoxic condition assessed as concentration required for 1% cell survival
[8] = Cytotoxicity against mouse EAC cells in aerobic condition assessed as cell viability at 1 ug/ml after 2 hrs by trypan blue exclusion assay; type: functional; details: Ehrlich, read-out: Activity; summary of the method: as §1
[9] = tested on: HepG2; assay: Growth inhibition of human HepG2 cells after 48 hrs by SRB assay; type: functional, cell-based; details: HepG2, 48 h
Summary of the method: (§2)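 Cells plated at 10⁴ per well and allowed 24 h to attach. Compounds dissolved in DMSO were added at 0.1, 2.5, 5 and 10 µg/ml and incubated 48 h at 37 °C under 5% CO₂. Cells were then fixed, washed and stained with sulforhodamine B, and colour intensity was read on an ELISA reader.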

[10] = Cytotoxicity against mouse EAC cells in aerobic condition assessed as cell viability at 25 ug/ml after 2 hrs by trypan blue exclusion assay; type: functional; details: Ehrlich, read-out: Activity; summary of the method: as §1
[11] = Cytotoxicity against mouse EAC cells in hypoxic condition by trypan blue exclusion assay; type: functional, cell-based; details: Ehrlich
Summary of the method: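 EAC suspension (2.5×10⁶ cells/ml, from ascitic fluid of pre-inoculated female Swiss albino mice) exposed 2 h to DMSO-dissolved compounds over 1–100 µg/ml, in air or under continuous N₂. Viability by trypan blue exclusion, haemocytometer counts. IC50 taken as the concentration causing 50% mortality in net cell numbers.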

[12] = Cytotoxicity against mouse EAC cells in hypoxic condition assessed as cell viability at 5 ug/ml after 2 hrs by trypan blue exclusion assay; type: functional; details: Ehrlich, read-out: Activity; summary of the method: as §1
[13] = Cytotoxicity against mouse EAC cells in hypoxic condition assessed as cell viability at 50 ug/ml after 2 hrs by trypan blue exclusion assay; type: functional; details: Ehrlich, read-out: Activity; summary of the method: as §1
[14] = tested on: U-251; assay: Growth inhibition of human U251 cells after 48 hrs by SRB assay; type: functional, cell-based; details: U-251, 48 h; summary of the method: as §2
[15] = Cytotoxicity against mouse EAC cells in aerobic condition assessed as cell viability at 5 ug/ml after 2 hrs by trypan blue exclusion assay; type: functional; details: Ehrlich, read-out: Activity; summary of the method: as §1
[16] = Ratio of IC50 for mouse EAC cells in aerobic condition to IC50 for mouse EAC cells in hypoxic condition
[17] = Cytotoxicity against mouse EAC cells in hypoxic condition assessed as cell viability at 1 ug/ml after 2 hrs by trypan blue exclusion assay; type: functional; details: Ehrlich, read-out: Activity; summary of the method: as §1
[18] = Cytotoxicity against mouse EAC cells in hypoxic condition assessed as cell viability at 25 ug/ml after 2 hrs by trypan blue exclusion assay; type: functional; details: Ehrlich, read-out: Activity; summary of the method: as §1

Row | SMILES | IC50 [9] [µg/mL] | IC50 [14] [µg/mL] | HCR (IC50 air/IC50 hypoxia ratio) [16] | viability at 10 µg/mL [1] [%] | viability at 10 µg/mL [2] [%] | viability at 50 µg/mL [3] [%] | IC50 [4] [µg/mL] | viability at 100 µg/mL [5] [%] | viability at 100 µg/mL [6] [%] | Potency [7] [µg/mL] | viability at 1 µg/mL [8] [%] | viability at 25 µg/mL [10] [%] | IC50 [11] [µg/mL] | viability at 5 µg/mL [12] [%] | viability at 50 µg/mL [13] [%] | viability at 5 µg/mL [15] [%] | viability at 1 µg/mL [17] [%] | viability at 25 µg/mL [18] [%]
1 | CNc1c(C#N)[n+]([O-])c2cc(Cl)ccc2[n+]1[O-] | 4.75 (≈ 19 µM) | > 10 | > 1 | 92.7 | 96.7 | 82.7 | > 100 | 72 | 89 | > 100 | 100 | 94 | > 100 | 96 | 81.4 | 96 | 99.5 | 90.6
2 | CC(=O)N(C(C)=O)c1c(C#N)[n+]([O-])c2cc(Cl)ccc2[n+]1[O-] | 5.69 (≈ 17.7 µM) | > 10 | > 40 | 12.6 | 83.9 | 78.9 | > 100 | 0 | 77.7 | 22 (≈ 68.6 µM) | 99.6 | 80.7 | 2.5 (≈ 7.8 µM) | 30.3 | 1.3 | 99 | 75.4 | 3
3 | Cc1c(NC(=O)OC(C)C)[n+]([O-])c2cc(Cl)ccc2[n+]1[O-] | > 10 | > 10 |  | 97.3 | 98.3 | 96.4 |  | 90.6 | 92 |  | 100 | 97 |  | 98.3 | 96.3 | 98.8 | 100 | 96
4 | Cc1c(C(=O)N=[N+]=[N-])[n+]([O-])c2cc(Cl)ccc2[n+]1[O-] |  |  | > 1 | 88.3 | 98 | 91.2 | > 100 | 59.1 | 81.8 | > 100 | 100 | 98 | > 100 | 92.6 | 70.3 | 98 | 99.3 | 84.2
5 | N#Cc1c(N)[n+]([O-])c2ccc(Cl)cc2[n+]1[O-] |  |  | > 7.4 | 71.3 | 97.3 | 94.3 | > 100 | 5 | 94 | > 100 | 100 | 95 | 13.5 (≈ 57.1 µM) | 87.8 | 43.5 | 98.8 | 94 | 65.1

The next lines start with results.

Row | IC50 [9] [µg/mL] | IC50 [14] [µg/mL] | HCR (IC50 air/IC50 hypoxia ratio) [16] | SMILES | viability at 10 µg/mL [1] [%] | viability at 10 µg/mL [2] [%] | viability at 50 µg/mL [3] [%] | IC50 [4] [µg/mL] | viability at 100 µg/mL [5] [%] | viability at 100 µg/mL [6] [%] | Potency [7] [µg/mL] | viability at 1 µg/mL [8] [%] | viability at 25 µg/mL [10] [%] | IC50 [11] [µg/mL] | viability at 5 µg/mL [12] [%] | viability at 50 µg/mL [13] [%] | viability at 5 µg/mL [15] [%] | viability at 1 µg/mL [17] [%] | viability at 25 µg/mL [18] [%]
6 | 0.77 (≈ 1.85 µM) | > 10 | > 1.4 | CCOc1ccc(/N=C/c2c(-c3ccccc3)[n+]([O-])c3ccc(OC)cc3[n+]2[O-])cc1 | 92.9 | 95.4 | 91.1 | > 100 | 30.5 | 84.1 | > 100 | 99.3 | 92.3 | 70 (≈ 168 µM) | 97 | 64.9 | 99 | 99.3 | 84.4
7 | 4.95 (≈ 12.3 µM) | > 10 | > 1 | CCOc1ccc(NCc2nc3cc(OC)ccc3[n+]([O-])c2-c2ccccc2)cc1 | 98 | 96.3 | 93.3 | > 100 | 80.7 | 85 | > 100 | 100 | 97.6 | > 100 | 99 | 87 | 98.6 | 100 | 95
8 | 6 (≈ 16.2 µM) | > 10 |  | COc1ccc(NC(=O)Nc2c(C)[n+]([O-])c3ccc(OC)cc3[n+]2[O-])cc1 |  |  |  |  |  |  |  |  |  |  |  |  |  |  | 
9 | 6 (≈ 19.5 µM) | > 10 | > 1 | COc1ccc2c(c1)[n+]([O-])c(NC(=O)OC(C)C)c(C)[n+]2[O-] | 90.4 | 99 | 92.6 | > 100 | 63.2 | 87.7 | > 100 | 100 | 97 | > 100 | 91.9 | 76.2 | 99 | 94.8 | 82.3
10 | 0.5 (≈ 1.33 µM) | > 10 | 10 | COc1ccc(NC(=O)Nc2c(C)[n+]([O-])c3ccc(Cl)cc3[n+]2[O-])cc1 | 50.2 | 83 | 73.3 | 100 (≈ 267 µM) | 5.3 | 54.6 | > 100 | 99.6 | 79.2 | 10 (≈ 26.7 µM) | 73.3 | 10.3 | 98 | 86.7 | 24.2
11 | 3.61 (≈ 13.1 µM) | > 10 | > 8 | COc1ccc2c(c1)[n+]([O-])c(C(=O)N=[N+]=[N-])c(C)[n+]2[O-] | 58.3 | 83.9 | 77.9 | > 100 | 1.3 | 56 | 90 (≈ 327 µM) | 94.5 | 80.7 | 12.5 (≈ 45.4 µM) | 81.1 | 6.2 | 99 | 94.5 | 11.3
12 | 56.6 (≈ 318 µM) | 71.2 (≈ 400 µM) |  | Nc1n[n+]([O-])c2ccccc2[n+]1[O-] [TIRAPAZAMINE] |  |  |  |  |  |  |  |  |  |  |  |  |  |  | 
